Series [1] can be described thus: Toxicity in folate-deficient diet fed SCID mouse xenografted with human IGROV1 cells assessed as body weight loss at 28 mg/kg, iv administered […] post 2 days of tumor implantation measured after 48 hrs of last dosage. It counts as organism-based. As to conditions: in vivo. Summed up:
(§1)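 Female NCR SCID mice (11 weeks old, ~20 g) are fed a folate-deficient diet from 14 days before implant. IGROV1 fragments (30–60 mg) are trocar-implanted subcutaneously in both flanks, and mice are randomised at 5/group. Tail-vein dosing starts on day 2: 28 mg/kg/inj Q3dx5, or 96 or 150 mg/kg/inj Q3dx4. Vehicle is 5% ethanol, 1% Tween-80, 0.5% NaHCO3 in water at pH 6.5. Caliper tumor mass is (a×b²)/2, T/C is taken when controls reach 700–1200 mg, and weights are recorded daily.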
For orientation: In xenograft studies the graft and the host belong to different species.

Series [2] relates to IGROV-1. As to the kind of experiment: Antiproliferative activity against human IGROV1 cells expressing human FR-alpha/PCFT assessed as reduction in cell viability measured after 96 hrs in presence of folic acid by Cell-Titer Blue fluorescence analysis. It counts as functional, cell-based. Conditions: IGROV-1, 96 h.
For series [3], the system named is IGROV-1. Kind of series: Antiproliferative activity against human IGROV1 cells expressing human FR-alpha/PCFT assessed as reduction in cell viability measured after 96 hrs by Cell-Titer Blue fluorescence analysis. It counts as functional, cell-based. As to conditions: IGROV-1, 96 h.
Series [4] can be described thus: Toxicity in standard diet fed SCID mouse xenografted with human IGROV1 cells assessed as body weight loss at 28 mg/kg, iv administered […] post 2 days of tumor implantation measured during compound treatment. It counts as organism-based. Conditions: in vivo, 48 h. Summed up:
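Standard-diet female NCR SCID mice bearing bilateral s.c. IGROV1 fragments; i.v. tail-vein dosing from day 2 post-implant, Q3dx5, vehicle 5% ethanol/1% Tween-80/0.5% NaHCO3 in water, pH 6.5; mice weighed and assessed daily during and after treatment; weight loss recorded as nadir.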

Series [5] concerns IGROV-1. As to the kind of experiment: Antitumor activity against human IGROV1 cells xenografted into folate-deficient diet fed SCID mouse assessed as tumor growth delay at 96 mg/kg, iv administered […] post 2 days of tumor implantation. It counts as functional.
The subject of series [6] is IGROV-1. As to the kind of experiment: Antitumor activity against human IGROV1 cells xenografted into folate-deficient diet fed SCID mouse assessed as tumor cell kill at 96 mg/kg, iv administered […] post 2 days of tumor implantation measured on day 20. It counts as functional.
The subject of series [7] is IGROV-1. Kind of series: Antitumor activity against human IGROV1 cells xenografted into folate-deficient diet fed SCID mouse assessed as tumor cell kill at 28 mg/kg, iv administered […] post 2 days of tumor implantation measured on day 20. It counts as functional. Summed up:
as §1

Series [8] concerns IGROV-1. As to the kind of experiment: Antitumor activity against human IGROV1 cells xenografted into folate-deficient diet fed SCID mouse assessed as tumor growth at 96 mg/kg, iv administered […] post 2 days of tumor implantation measured on day 20 relative to control. It counts as functional. Summed up:
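Female NCR SCID mice, 11 weeks, ~20 g, on folate-deficient or standard diet from 14 days pre-implant; bilateral s.c. IGROV1 fragments (30–60 mg); 5 mice/group; tail-vein dosing from day 2 (Q3d schedules) in 5% ethanol, 1% Tween-80, 0.5% NaHCO3, water, pH 6.5; caliper mass (a×b²)/2; T/C and T−C delay.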

Series [9] in a line: Toxicity in folate-deficient diet fed SCID mouse xenografted with human IGROV1 cells assessed as body weight loss at 96 and 150 mg/kg, iv administered […] post 2 days of tumor implantation measured after 48 hrs of last dosage. It counts as organism-based. As to conditions: in vivo. Summed up:
as §1

Series [10] deals with IGROV-1. Kind of series: Antitumor activity against human IGROV1 cells xenografted into folate-deficient diet fed SCID mouse assessed as tumor growth at 28 mg/kg, iv administered […] post 2 days of tumor implantation measured on day 20 relative to control. It counts as functional. Summed up:
as §1

Series [11] is described as follows: Toxicity in folate-deficient diet fed SCID mouse xenografted with human IGROV1 cells assessed as body weight loss at 28 mg/kg, iv administered […] post 2 days of tumor implantation measured during compound treatment. As to conditions: in vivo, 48 h. It counts as organism-based. Summed up:
as §1

The IC50 is the concentration needed to halve the response being measured. A word on the T/C: it is the ratio of treated to control. `Nc1nc2[nH]c(CCCc3ccc(C(=O)N[C@@H](CCC(=O)O)C(=O)O)s3)cc2c(=O)[nH]1`: the Activity entry is listed as “Non-Toxic” in [1], “Non-Toxic” in series [4], “Non-Toxic” in [9] and 15% in series [11]. In addition, the figures for the IC50 in the series with IGROV-1 [2] and with IGROV-1 [3] were 213 nM and 0.95 nM, respectively. Further, the Time with IGROV-1 [5] was 9 days. For the same molecule, the LCK in the series on IGROV-1 [6] and with IGROV-1 [7] was 1.4 in each case. Moreover, the T/C with IGROV-1 [8] is 29%; in the series with IGROV-1 [10], 35%.

Values taken from ChEMBL document CHEMBL4431326, “Tumor Targeting with Novel 6-Substituted Pyrrolo [2,3-d] Pyrimidine Antifolates with Heteroatom Bridge Substitutions via Cellular Uptake by Folate Receptor α and the Proton-Coupled Folate Transporter and Inhibition of de Novo Purine Nucleotide Biosynthesis” (J Med Chem, 2016).
